ChEMBL document CHEMBL1145138, “Design and synthesis of 4-azaindoles as inhibitors of p38 MAP kinase” (J Med Chem, 2003)

Experiments:
[1] = biological target: Mitogen-activated protein kinase 14 (Homo sapiens, UniProt Q16539); test: In vitro inhibitory concentration against Mitogen-activated protein kinase p38 alpha
[2] = biological target: Mitogen-activated protein kinase 14 (Rattus norvegicus) (UniProt P70618); test: In vivo percent inhibition of LPS stimulated TNF alpha synthesis in rat at a concentration of 30 mg/kg; format: functional, organism-based; design: dose 30 mg/kg
Sequence of Mitogen-activated protein kinase 14 (Rattus norvegicus) (P70618 whole entry): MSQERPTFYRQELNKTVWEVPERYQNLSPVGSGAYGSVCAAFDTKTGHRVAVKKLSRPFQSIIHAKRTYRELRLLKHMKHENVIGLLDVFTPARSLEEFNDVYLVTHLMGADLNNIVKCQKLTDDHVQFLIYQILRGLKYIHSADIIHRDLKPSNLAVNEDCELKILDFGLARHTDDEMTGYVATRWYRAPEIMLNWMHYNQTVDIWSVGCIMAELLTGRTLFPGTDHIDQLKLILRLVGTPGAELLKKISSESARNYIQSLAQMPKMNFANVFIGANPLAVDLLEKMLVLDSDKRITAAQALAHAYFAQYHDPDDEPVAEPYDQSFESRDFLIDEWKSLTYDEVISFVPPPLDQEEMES
In short: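 Female Wistar/Han rats, 8 per group, were dosed orally at −30 min with compound in CMC vehicle (0.9% NaCl, 0.5% Na-CMC, 0.4% polysorbate 80, 0.9% benzyl alcohol) or with vehicle alone. LPS 50 μg/kg was given ip at 0 h. At 1.5 h, blood was taken by cardiocentesis after CO₂ euthanasia, and serum TNFα was measured by ELISA against vehicle controls.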

[3] = AUC at a dose of 10 mg/Kg administered to female hanover-wistar rat intravenously; format: ADME, organism-based; settings: plasma, iv
In short: (§1)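 Female Wistar/Han rats weighing 180–220 g, 3 per dose regime, received a single 10 mg/kg IV bolus in 50% cyclodextran/water. Blood was drawn under CO₂:O₂ (60:40) via orbital sinus or cardiac puncture at 1, 3, 6, 8 and 24 h. Plasma was protein-precipitated with acetonitrile, diluted in 50 mM formate buffer and quantified by LC/MS.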

Rattus norvegicus = test: AUC at a dose of 10 mg/Kg administered to female hanover-wistar rat per orally; format: ADME, organism-based, Plasma; settings: in vivo, po
In short: (§2)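 Female Wistar/Han rats (180–220 g, n=3 per regime) received a single 10 mg/kg oral suspension in 0.9% NaCl, 0.5% Na-CMC, 0.4% polysorbate 80 and 0.9% benzyl alcohol. Blood was taken at 1, 3, 6, 8 and 24 h by orbital sinus or cardiac puncture. Plasma drug was measured by LC/MS after acetonitrile precipitation; the comparison arm was a 10 mg/kg IV bolus.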

[4] = CL at a dose of 10 mg/Kg administered to female hanover-wistar rat intravenously; format: ADME, organism-based; settings: in vivo, iv; in short: as §1
[5] = C max at a dose of 10 mg/Kg administered to female hanover-wistar rat intravenously; format: ADME, organism-based; design: dose 10 mg/Kg, route intravenous; settings: in vivo, iv; in short: as §1
[6] = C max at a dose of 10 mg/Kg administered to female hanover-wistar rat per orally; format: ADME, organism-based; design: dose 10 mg/Kg, route oral; settings: in vivo, po; in short: as §2
[7] = Bioavailability at a dose of 10 mg/Kg administered to female hanover-wistar rat per orally; format: ADME, organism-based; settings: in vivo, po; in short: as §2
[8] = T 1/2 at a dose of 10 mg/Kg administered to female hanover-wistar rat intravenously; format: ADME, organism-based; settings: in vivo, iv; in short: as §1
[9] = T 1/2 at a dose of 10 mg/Kg administered to female hanover-wistar rat per orally; format: ADME, organism-based; settings: in vivo, po; in short: as §2
[10] = T max at a dose of 10 mg/Kg administered to female hanover-wistar rat per orally; format: ADME, organism-based; settings: in vivo, po; in short: as §2

Sequence of Mitogen-activated protein kinase 14 (Q16539 whole entry): as the sequence (P70618 whole entry) above, with V17I, H48L, A263T, E321D, F332L counted along it

IC50 [1]	inhibition [2]	SMILES	also measured
185 nM	79%	Fc1ccc(-c2c(-c3ccncc3)n(CCN3CCOCC3)c3cccnc23)cc1	
53 nM	98%	Fc1ccc(-c2c(-c3ccncc3)[nH]c3nccnc23)cc1	
1 nM	76%	C[C@@H](O)CNc1cc(-c2[nH]c3cccnc3c2-c2ccc(F)cc2)ccn1	AUC [3]: 27.5 µM·h; AUC (Rattus norvegicus): 8.4 µM·h; clearance [4]: 16.7 mL/min/kg; Cmax [5]: 8.8 µM; Cmax [6]: 2.8 µM; bioavailability [7]: 30.5%; half-life [8]: 2.9 h; half-life [9]: 1.5 h; Tmax [10]: 1 h
3100 nM		Fc1ccc(-c2c(-c3ccncc3)[nH]c3ccncc23)cc1	

SMILES	IC50 [1]	inhibition [2]	also measured
Fc1ccc(-c2c(-c3ccncc3)[nH]c3cccnc23)cc1	6.5 nM	46%	
